According to ChEMBL document CHEMBL1765076, “17,20-Lyase inhibitors. Part 3: Design, synthesis, and structure-activity relationships of biphenylylmethylimidazole derivatives as novel 17,20-lyase inhibitors” (Bioorg Med Chem, 2011):

Columns and labels:
Cynomolgus monkey [1] = experiment: Antiandrogenic activity in cynomolgus monkey assessed as serum testosterone level at 3 mg/kg, po after 5 hrs (reference value: 98 +/- 33%); format: functional, Macaca fascicularis
Cynomolgus monkey [2] = experiment: Antiandrogenic activity in cynomolgus monkey assessed as serum testosterone level at 3 mg/kg, po after 2 hrs (reference value: 110 +/- 29%); format: functional, Macaca fascicularis
Cynomolgus monkey [3] = experiment: Antiandrogenic activity in cynomolgus monkey assessed as serum DHEA level at 3 mg/kg, po after 2 hrs (reference value: 116 +/- 95%); format: functional, Macaca fascicularis
Cynomolgus monkey [4] = experiment: Antiandrogenic activity in cynomolgus monkey assessed as serum DHEA level at 3 mg/kg, po after 5 hrs (reference value: 148 +/- 53%); format: functional, Macaca fascicularis
[5] = biological target: T1, Steroid 17-alpha-hydroxylase/17,20 lyase (Rattus norvegicus, UniProt P11715); experiment: Inhibition of 17,20 lyase activity in Sprague-Dawley rat testicular microsomes; design: species or system Testis
T1 sequence (P11715 whole entry): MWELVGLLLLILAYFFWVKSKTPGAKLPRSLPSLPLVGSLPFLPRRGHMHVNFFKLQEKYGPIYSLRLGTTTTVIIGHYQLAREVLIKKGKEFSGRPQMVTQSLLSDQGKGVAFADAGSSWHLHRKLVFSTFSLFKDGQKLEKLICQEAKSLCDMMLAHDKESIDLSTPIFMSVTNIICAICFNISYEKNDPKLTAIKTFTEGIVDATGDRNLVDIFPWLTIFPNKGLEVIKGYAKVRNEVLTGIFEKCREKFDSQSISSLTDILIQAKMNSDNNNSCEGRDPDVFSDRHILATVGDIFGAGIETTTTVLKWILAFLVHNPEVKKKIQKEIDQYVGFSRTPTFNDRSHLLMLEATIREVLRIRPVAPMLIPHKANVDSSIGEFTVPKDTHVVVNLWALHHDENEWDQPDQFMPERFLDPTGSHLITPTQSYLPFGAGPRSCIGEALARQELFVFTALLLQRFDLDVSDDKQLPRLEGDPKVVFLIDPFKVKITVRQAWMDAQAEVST
In short: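 Testicular microsomes came from 13-week-old male SD rats, prepared by homogenisation and centrifugation. Reactions contained 75 mM phosphate (pH 7.4), 7 µg microsomal protein, 10 nM [1,2-3H]-17α-hydroxyprogesterone, 5 mM NADPH and 1–1000 nM compound (final concentrations; DMF stocks diluted in water). Incubation was 15 min at 37 °C, stopped with ethyl acetate. IC50 is the concentration halving product formation.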

[6] = biological target: T2, Steroid 17-alpha-hydroxylase/17,20 lyase (Homo sapiens, UniProt P05093); experiment: Inhibition of human 17,20 lyase activity
T2 sequence (P05093 whole entry): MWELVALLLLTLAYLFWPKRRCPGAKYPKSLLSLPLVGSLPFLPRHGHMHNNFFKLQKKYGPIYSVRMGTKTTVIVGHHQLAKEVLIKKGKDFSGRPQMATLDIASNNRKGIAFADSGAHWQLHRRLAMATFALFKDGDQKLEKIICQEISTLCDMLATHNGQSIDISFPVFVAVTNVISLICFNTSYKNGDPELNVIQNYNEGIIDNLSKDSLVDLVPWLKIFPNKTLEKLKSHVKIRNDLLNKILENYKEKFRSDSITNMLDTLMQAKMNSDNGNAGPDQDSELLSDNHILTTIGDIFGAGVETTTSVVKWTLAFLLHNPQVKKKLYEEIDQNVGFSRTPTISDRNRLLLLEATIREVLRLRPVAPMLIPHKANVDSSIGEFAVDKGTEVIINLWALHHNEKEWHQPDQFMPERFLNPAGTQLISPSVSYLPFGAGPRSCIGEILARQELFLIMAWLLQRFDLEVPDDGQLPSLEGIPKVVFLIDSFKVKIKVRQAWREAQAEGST

Cytochrome P450 3A4 = Cytochrome P450 3A4 (Homo sapiens, UniProt P08684); experiment: Inhibition of human CYP3A4 after 30 mins; format: ADME
Homo sapiens = species: Homo sapiens; experiment: Ratio of IC50 for human CYP3A4 to IC50 for human 17,20-lyase

Chain of Cytochrome P450 3A4 (P08684 whole entry): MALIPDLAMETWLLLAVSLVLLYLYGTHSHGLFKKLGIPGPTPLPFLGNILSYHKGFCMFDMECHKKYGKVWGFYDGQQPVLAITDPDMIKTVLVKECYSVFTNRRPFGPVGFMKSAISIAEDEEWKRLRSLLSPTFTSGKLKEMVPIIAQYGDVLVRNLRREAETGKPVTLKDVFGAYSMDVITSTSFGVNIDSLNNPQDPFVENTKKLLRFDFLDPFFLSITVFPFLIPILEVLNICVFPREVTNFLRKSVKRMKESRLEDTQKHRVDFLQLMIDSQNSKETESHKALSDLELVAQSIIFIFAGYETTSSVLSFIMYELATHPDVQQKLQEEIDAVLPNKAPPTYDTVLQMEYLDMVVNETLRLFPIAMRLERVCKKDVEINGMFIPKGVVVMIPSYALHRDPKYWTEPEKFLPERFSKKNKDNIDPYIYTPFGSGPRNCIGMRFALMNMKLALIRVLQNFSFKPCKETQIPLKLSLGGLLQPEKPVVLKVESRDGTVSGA

`CC(=O)Nc1cccc(-c2ccc([C@](O)(c3c[nH]cn3)C(C)C)cc2)c1` was tested, and the Activity (Cynomolgus monkey [1]) was 23%, the Activity (Cynomolgus monkey [2]) was 52% and the Activity (Cynomolgus monkey [3]) was 23%. It also gave an Activity (Cynomolgus monkey [4]) of 13%, an IC50 [5] of 14 nM and an IC50 [6] of 26 nM.
For `CC(=O)Nc1cccc(-c2ccc([C@@](O)(c3c[nH]cn3)C(C)C)cc2)c1`, the IC50 [5] was 770 nM and the IC50 [6] was 340 nM.
With `CC(=O)Nc1cccc(-c2ccc([C@](O)(c3cnc[nH]3)C(C)C)cc2)n1` the IC50 [5] was 33 nM, the IC50 (Cytochrome P450 3A4) was greater than 10000 nM and the IC50 [6] was 26 nM.
Molecule `CC(=O)Nc1cccc(-c2ccc([C@@](O)(c3cnc[nH]3)C(C)C)cc2)n1` has an IC50 [5] greater than 1000 nM, an IC50 (Cytochrome P450 3A4) greater than 10000 nM and an IC50 [6] of 92 nM.
Work on `CC[C@](O)(c1ccc(-c2cccc(NC(C)=O)c2)cc1)c1c[nH]cn1` yielded an IC50 [5] of 19 nM, a Ratio IC50 (Homo sapiens) greater than 300 and an IC50 (Cytochrome P450 3A4) greater than 10000 nM. It also gave an IC50 [6] of 22 nM.
`CC[C@@](O)(c1ccc(-c2cccc(NC(C)=O)c2)cc1)c1c[nH]cn1` was tested, and the IC50 [5] was 450 nM, the IC50 (Cytochrome P450 3A4) was greater than 10000 nM and the IC50 [6] was 240 nM.
Work on `CC(=O)Nc1cccc(-c2ccc([C@](O)(c3c[nH]cn3)C(C)C)cc2)n1` yielded a Ratio IC50 (Homo sapiens) greater than 300.
In the case of `COc1ccc(-c2cccc(C(O)(c3c[nH]cn3)C(C)C)c2)cc1` (racemic), the Ratio IC50 (Homo sapiens) is reported as 15, the IC50 (Cytochrome P450 3A4) is reported as 2000 nM and the IC50 [6] is reported as 130 nM.
With `CC(C)C(O)(c1cccc(-c2ccc(F)cc2)c1)c1c[nH]cn1` (racemic) the Ratio IC50 (Homo sapiens) was 111, the IC50 (Cytochrome P450 3A4) was 2100 nM and the IC50 [6] was 19 nM.
Work on `CC(C)C(O)(c1cccc(-c2ccc(Cl)cc2)c1)c1c[nH]cn1` (racemic) yielded an IC50 [5] of 19 nM, a Ratio IC50 (Homo sapiens) of 49 and an IC50 (Cytochrome P450 3A4) of 2400 nM. The IC50 [6] was 49 nM.
With `CC(C)C(O)(c1ccc(-c2ccccc2)cc1)c1c[nH]cn1` (racemic) the IC50 [5] was 33 nM, the Ratio IC50 (Homo sapiens) was 112 and the IC50 (Cytochrome P450 3A4) was 3700 nM. For the same molecule, the IC50 [6] was 33 nM.
`COc1ccc(-c2ccc(C(O)(c3c[nH]cn3)C(C)C)cc2)cc1` (racemic) was tested, and the IC50 [5] was 120 nM, the Ratio IC50 (Homo sapiens) was 91 and the IC50 (Cytochrome P450 3A4) was 4900 nM. The IC50 [6] was 54 nM.
For `CC(C)C(O)(c1ccc(-c2ccc(F)cc2)cc1)c1c[nH]cn1` (racemic), the Ratio IC50 (Homo sapiens) was 196, the IC50 (Cytochrome P450 3A4) was 5300 nM and the IC50 [6] was 27 nM.
`CC(C)C(O)(c1ccc(-c2ccc(Cl)cc2)cc1)c1c[nH]cn1` (racemic) gave an IC50 [5] of 29 nM, a Ratio IC50 (Homo sapiens) of 271 and an IC50 (Cytochrome P450 3A4) of 7600 nM. For the same molecule, the IC50 [6] was 28 nM.
In the case of `CC(=O)Nc1cccc(-c2ccc(C(O)(c3c[nH]cn3)C(C)C)cc2)c1` (racemic), the IC50 [5] is reported as 17 nM and the IC50 [6] is reported as 24 nM.
Work on `CC(=O)Nc1ccc(-c2ccc(C(O)(c3c[nH]cn3)C(C)C)cc2)cc1` (racemic) yielded an IC50 [5] of 24 nM, an IC50 (Cytochrome P450 3A4) of 1000 nM and an IC50 [6] of 120 nM.
In the case of `CNC(=O)c1cccc(-c2ccc(C(O)(c3c[nH]cn3)C(C)C)cc2)c1` (racemic), the IC50 [5] is reported as 49 nM, the IC50 (Cytochrome P450 3A4) is reported as 8100 nM and the IC50 [6] is reported as 44 nM.
`CNS(=O)(=O)c1cccc(-c2ccc(C(O)(c3cnc[nH]3)C(C)C)cc2)c1` (racemic) was tested, and the IC50 [5] was 71 nM, the IC50 (Cytochrome P450 3A4) was 3300 nM and the IC50 [6] was 160 nM.
`CNC(=O)Nc1cccc(-c2ccc(C(O)(c3c[nH]cn3)C(C)C)cc2)c1` (racemic) gave an IC50 [5] of 24 nM, an IC50 (Cytochrome P450 3A4) of 5500 nM and an IC50 [6] of 21 nM.
With `CC(C)C(O)(c1ccc(-c2ccccn2)cc1)c1c[nH]cn1` (racemic) the IC50 [5] was 210 nM, the IC50 (Cytochrome P450 3A4) was 5200 nM and the IC50 [6] was 150 nM.
`CC(=O)Nc1cccc(-c2ccc(C(O)(c3c[nH]cn3)C(C)C)cc2)n1` (racemic) gave an IC50 [5] of 53 nM, an IC50 (Cytochrome P450 3A4) greater than 10000 nM and an IC50 [6] of 36 nM.
For `CC(=O)Nc1cccc(-c2ccc(C(C)(O)c3c[nH]cn3)cc2)c1` (racemic), the IC50 [5] was 62 nM, the IC50 (Cytochrome P450 3A4) was greater than 10000 nM and the IC50 [6] was 38 nM.
Work on `CCC(O)(c1ccc(-c2cccc(NC(C)=O)c2)cc1)c1c[nH]cn1` (racemic) yielded an IC50 [5] of 25 nM, an IC50 (Cytochrome P450 3A4) greater than 10000 nM and an IC50 [6] of 40 nM.
Molecule `CC(=O)Nc1cccc(-c2ccc(C(O)(c3c[nH]cn3)C3CC3)cc2)c1` (racemic) has an IC50 [5] of 81 nM, an IC50 (Cytochrome P450 3A4) of 5500 nM and an IC50 [6] of 45 nM.
`CC(=O)Nc1cccc(-c2ccc(C(O)c3cnc[nH]3)cc2)c1` (racemic) showed an IC50 [5] of 320 nM, an IC50 (Cytochrome P450 3A4) greater than 10000 nM and an IC50 [6] of 77 nM.
For `COc1ccc2cc(C(O)(c3c[nH]cn3)C(C)C)ccc2c1` (racemic), the IC50 (Cytochrome P450 3A4) was less than 1000 nM.
